Experimental data gathered from unrelated publications.
Cell line: HL-60
Read-out: cell growth or viability

| SMILES | test | setting | IC50 [µM] |
| --- | --- | --- | --- |
| O=C(Nc1nnc(-c2cc3ccccc3[nH]2)s1)c1cc2c([nH]c3ccccc32)c(-c2ccc(F)cc2)n1 | MTT | 72 h | 9.85 |
| O=c1[nH]c(=S)n(Cc2ccc(Cl)cc2CNCC(F)(F)F)c2cc[nH]c12 | – | – | 1.3 |
| CCn1c(-c2nnc(NC(=O)c3cc4c([nH]c5ccccc54)c(-c4ccc(OC)cc4)n3)s2)cc2ccccc21 | MTT | 72 h | 46.2 |
| CC(C)C[C@H](NC(=O)[C@H](Cc1ccccc1)NC(=O)c1cnccn1)B(O)O | ATP luminescence | – | 0.0041 |
| COc1cc(-c2nc(C(=O)Nc3nnc(-c4cc5ccccc5n4C)s3)cc3c2[nH]c2ccccc23)cc(OC)c1OC | MTT | 72 h | 10 |
| COc1cc([C@@H]2c3cc4c(cc3[C@@H](O[C@@H]3O[C@@H]5CO[C@@H](C)O[C@H]5[C@H](O)[C@H]3O)[C@H]3COC(=O)[C@H]23)OCO4)cc(OC)c1O | MTT | 48 h | 0.31 |
| Cn1c(-c2nnc(NC(=O)c3cc4c([nH]c5ccccc54)c(-c4ccc(F)cc4)n3)s2)cc2ccccc21 | MTT | 72 h | 37.2 |
| CCCCN(Cc1ccc(C(=O)NO)cc1)C(=O)Nc1ccccc1 | ATP luminescence | 72 h | 0.894 |
| CC[C@@H](C)[C@H](N)C(=O)N1Cc2ccccc2C1 | ATP luminescence | 48 h | 2.14 |
| COc1ccc(C(=O)c2ccccc2)c(O)c1 | resazurin | 72 h, dark | ~120 |
| CCCON(Cc1ccc(C(=O)NO)cc1)C(=O)Nc1ccc(N(C)C)cc1 | ATP luminescence | 72 h | 12.9 |
| CN1c2ccccc2C(=O)N2[C@H](C(=O)Nc3ccc(/C=C/C(=O)NO)cc3)Cc3c([nH]c4ccccc34)[C@@H]12 | – | – | 0.63 |
